Measurements of several laboratories.
Lines come from different studies, so protocols differ.
Target: Testis-specific serine/threonine-protein kinase 2 (TSSK2, Homo sapiens, UniProt Q96PF2)
One construct used (Q96PF2 1-358): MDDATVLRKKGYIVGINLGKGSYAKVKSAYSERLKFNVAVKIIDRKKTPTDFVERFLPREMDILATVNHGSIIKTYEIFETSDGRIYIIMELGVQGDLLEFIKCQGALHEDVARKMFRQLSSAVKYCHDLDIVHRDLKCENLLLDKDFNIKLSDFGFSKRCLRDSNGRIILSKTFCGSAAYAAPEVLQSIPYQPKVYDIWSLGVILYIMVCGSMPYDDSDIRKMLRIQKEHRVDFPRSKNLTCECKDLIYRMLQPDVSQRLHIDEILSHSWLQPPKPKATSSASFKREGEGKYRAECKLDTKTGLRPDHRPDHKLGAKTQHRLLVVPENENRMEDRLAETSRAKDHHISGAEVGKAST

| Compound | test | setting | quantity | value |
| --- | --- | --- | --- | --- |
| CCN(CC)c1ccc(C2=NNC(=O)CC2C)cc1[N+](=O)[O-] (stereo not shown) | enzyme activity, inhibitor | 10 µM | remaining activity | 96% |
| O=C1NC(=O)c2cc(Nc3ccc(F)cc3)c(Nc3ccc(F)cc3)cc21 | cell-free assay | 0.5 µM | remaining signal | 97.2% |
| CCN(CC)CCNC(=O)c1c(C)[nH]c(/C=C2\C(=O)Nc3ccc(F)cc32)c1C | enzyme activity, inhibitor | 10 µM | inhibition | 54% |
| Cc1ccc(NC(=O)c2ccc(C)c(C(F)(F)F)c2)cc1C#Cc1nn(C2CCC(O)CC2)c2ncnc(N)c12 (stereo not shown) | cell-free assay | 10 µM | remaining signal | 96% |
| CCCS(=O)(=O)Nc1ccc(F)c(C(=O)c2c[nH]c3ncc(-c4ccc(Cl)cc4)cc23)c1F | enzyme activity, inhibitor | 1 µM | inhibition | < 10% |
| Cc1ccc(Nc2nccc(N(C)c3ccc4c(C)n(C)nc4c3)n2)cc1S(N)(=O)=O | enzyme activity, inhibitor | 10 µM | inhibition | 5% |
| Cc1sc(C(=O)NC2COC2)cc1-n1cc(NC(=O)Nc2c(F)cccc2Cl)cn1 | enzyme activity, inhibitor | 10 µM | remaining activity | 84.7% |
| COc1cc2ncnc(Nc3ccc(Oc4ccccc4)cc3C)c2cc1OC | enzyme activity, inhibitor | 1 µM | inhibition | -1% |
| Cc1cnc(NC2CCOCC2)nc1-n1cnc(C(=O)NC(CN)c2cc(F)cc(Cl)c2)c1 (stereo not shown) | enzyme activity, inhibitor, radiometric | 1 µM | remaining activity | 108% |
| CC(C)(C)c1nc2c(s1)c1nc(N)ncc1c1ccc(NS(=O)(=O)c3c(F)cccc3F)c(F)c12 | enzyme activity, inhibitor, radiometric | 1 µM | remaining activity | 95% |
| CC(C)(O)[C@H]1CC[C@H](Nc2ccc3ncc(-c4cccc(C(F)(F)F)c4)n3n2)CC1 | enzyme activity, inhibitor | 1 µM | remaining activity | 101% |
| CNC(=O)c1cc(Oc2ccc(NC(=O)Nc3ccc(Cl)c(C(F)(F)F)c3)cc2)ccn1 | enzyme activity, inhibitor | 0.3 µM | inhibition | -4% |
| COc1cc(Cl)c(C(=O)N[C@@H](CN[C@H]2CC[C@@H](N)CC2)Cc2ccc(C#N)cc2)cc1-c1ccc(CN[C@H](C)c2ccc(C)cc2)o1 | enzyme activity, inhibitor | 1 µM | remaining activity | 101% |
